{"source": "ChEMBL document CHEMBL3244351", "about": "“Aroyl- and arylisoquinolineacetic acids as antiinflammatory agents” (1978)", "key": {"Rattus norvegicus [1]": {"tested_on": "Rattus norvegicus", "test": "Antiinflammatory activity in carrageenan-induced rat assessed as efficacy ratio for reduction in pleural effusion at 316 mg/kg, po after 5 hrs by Evans blue assay relative to control", "format": "functional", "summary_of_the_method": "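Rats given 316 mg/kg orally (two rats), then intrapleural injection of 5 mL 0.075% Evans blue/0.5% carrageenan type 7. Pleural effusion volume measured at 5 h. Efficacy ratio is control effusion volume divided by treated effusion volume, judged by sequential analysis; a ratio ≥1.30 counts as active.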"}, "Rattus norvegicus [2]": {"tested_on": "Rattus norvegicus", "test": "Antiinflammatory activity in Evans blue carrageenan-induced pleural effusion rat model assessed as decrease in volume of pleural fluid at 100 mg/kg relative to control", "set-up": "scale not given: the % may be the effect or the level left"}, "Rattus norvegicus [3]": {"tested_on": "Rattus norvegicus", "test": "Antiinflammatory activity in adjuvant-induced arthritic rat chronic inflammation model assessed as […] at 31.6 mg/kg", "format": "functional, organism-based", "set-up": "dose 31.6 mg/kg"}}, "note": "Activity calls are given as the source filed them. No cut-off for these calls is given here.", "data": [{"molecule": "O=C(O)c1cc2ccccc2c(C(=O)c2ccccc2)n1", "values": [{"measurement": "T/C", "setting": "Rattus norvegicus [1]", "value": 1.28}]}, {"molecule": "NC(=O)Cc1cnc(-c2ccccc2)c2ccccc12", "values": [{"measurement": "Activity", "setting": "Rattus norvegicus [2]", "value": 9, "unit": "%"}]}, {"molecule": "Br.CCOC(=O)Cc1cc2ccccc2cn1", "values": [{"measurement": "T/C", "setting": "Rattus norvegicus [1]", "value": 1.2}]}, {"molecule": "Br.O=C(c1ccccc1)c1ccccn1", "values": [{"measurement": "Activity", "setting": "Rattus norvegicus [2]", "value": "inactive"}, {"measurement": "T/C", "setting": "Rattus norvegicus [1]", "value": 1.23}]}, {"molecule": "NC(=O)Cc1cc2ccccc2c(C(=O)c2ccccc2)n1", "values": [{"measurement": "Activity", "setting": "Rattus norvegicus [2]", "value": "inactive"}, {"measurement": "T/C", "setting": "Rattus norvegicus [1]", "value": 0.9}]}, {"molecule": "Br.CCOC(=O)c1cc2ccccc2cn1", "values": [{"measurement": "Activity", "setting": "Rattus norvegicus [2]", "value": 1, "unit": "%"}, {"measurement": "T/C", "setting": "Rattus norvegicus [1]", "value": 1.97}]}, {"molecule": "NC(=O)Cc1cc2ccccc2c(-c2ccc(Cl)cc2)n1", "values": [{"measurement": "Activity", "setting": "Rattus norvegicus [3]", "value": "inactive"}, {"measurement": "Activity", "setting": "Rattus norvegicus [2]", "value": 22, "unit": "%"}]}, {"molecule": "NC(=O)Cc1cc2ccccc2c(-c2ccccc2)n1", "values": [{"measurement": "Activity", "setting": "Rattus norvegicus [2]", "value": 14, "unit": "%"}, {"measurement": "T/C", "setting": "Rattus norvegicus [1]", "value": 1.33}]}, {"molecule": "CCCCC1C(=O)N(c2ccccc2)N(c2ccccc2)C1=O", "values": [{"measurement": "Activity", "setting": "Rattus norvegicus [3]", "value": "Active"}]}, {"molecule": "O=C(O)c1cc2ccccc2c(-c2ccccc2)n1", "values": [{"measurement": "Activity", "setting": "Rattus norvegicus [2]", "value": "inactive"}, {"measurement": "T/C", "setting": "Rattus norvegicus [1]", "value": 1.26}]}, {"molecule": "Br.Cc1cc2ccccc2c(C(=O)c2ccccc2)n1", "values": [{"measurement": "Activity", "setting": "Rattus norvegicus [2]", "value": "inactive"}, {"measurement": "T/C", "setting": "Rattus norvegicus [1]", "value": 0.93}]}, {"molecule": "O=C(O)c1ccc2ccccc2c1", "note": "[BETA-NAPHTOIC ACID]", "values": [{"measurement": "Activity", "setting": "Rattus norvegicus [2]", "value": "inactive"}, {"measurement": "T/C", "setting": "Rattus norvegicus [1]", "value": 1.13}]}, {"molecule": "Br.O=C(c1ccccc1)c1nccc2ccccc12", "values": [{"measurement": "Activity", "setting": "Rattus norvegicus [2]", "value": "inactive"}, {"measurement": "T/C", "setting": "Rattus norvegicus [1]", "value": 0.83}]}, {"molecule": "CCOC(=O)c1nc(-c2ccccc2)c2ccccc2c1OC(C)=O", "values": [{"measurement": "Activity", "setting": "Rattus norvegicus [2]", "value": "inactive"}, {"measurement": "T/C", "setting": "Rattus norvegicus [1]", "value": 1.06}]}]}
